Assay outcomes: PubChem BioAssay, Johns Hopkins Ion Channel Center
KCNK3 block = human KCNK3 channel inhibition, primary screen; CHO-KCNK3 thallium flux, FluxOR fluorescence; stronger effect = lower value; AID 602410; O14649; B-score at 10 µM; 340,000 compounds, 0.84% hits;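 active = B-score under library mean minus 4 SD, starting fluorescence ratio at most library mean plus 5 SD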;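 note: more negative B-score means stronger inhibition of thallium flux through KCNK3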
KCNK9 inh = inhibitors of human KCNK9 two-pore domain potassium channel | AID 488922 | HEK293 KCNK9, FluxOR thallium flux fluorescence; stronger effect = lower value | 310,000 compounds, 1.2% hits | B-score at 10 µM;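 active = ratio B-score over 3 SD below the library mean, with starting fluorescence within 5 SD of its mean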;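 note: negative B-score means less thallium flux so channel inhibition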
KCNQ1 pot = human KCNQ1 channel potentiation or activation. CHO-K1 KCNQ1, thallium flux FluxOR fluorescence; stronger effect = higher value. B-score at 10 µM. 310,000 compounds, 0.35% hits. AID 2648;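 active = fluorescence ratio B-score, a plate-corrected score, at least three library SD, with initial intensity B-score within 5 SD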
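assay system = CHO-K1 cells stably expressing KCNQ1 | medium = assay buffer, equal DMSO in all wells | timing = 37 °C overnight plating, 90-min dark dye load, 20-min compound pretreatment | measured by = kinetic FluxOR thallium fluorescence, 10-s 1-Hz baseline, 110-s post-stimulus read | measure = fluorescence change relative to baseline, converted to B score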
hERG rescue = shields human hERG channel from block by proarrhythmic agents; AID 1511; 310,000 compounds, 0.51% hits; Q12809; CHO-hERG, FluxOR thallium flux, dofetilide IC70 present; activation (rescue from dofetilide block), less the hit threshold, % at 10 µM;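 active = activation above the mean of controls blocked by dofetilide plus 5 SD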;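 note: thallium influx through hERG after potassium depolarization seen as dye fluorescence rise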
KCNQ1 block = human KCNQ1 channel inhibition; CHO-K1 KCNQ1, FluxOR thallium flux fluorescence; stronger effect = higher value; 310,000 compounds, 1.3% hits; AID 2642; B-score at 10 µM;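 active = compounds whose thallium flux B-score, printed positive for inhibition, exceeds three library SD while starting fluorescence stays within three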;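 note: channel opened by potassium depolarization with thallium stimulus after 20 min compound exposure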
The depositor's hits bear a star; i = inactive; nt = not tested or not shown. Hits are enriched below; roughly 3.1% of the tested compounds scored in any of these assays.

SMILES	KCNK3 block	KCNK9 inh	KCNQ1 pot	hERG rescue	KCNQ1 block
Cc1c(-c2nc(-c3ccncc3)no2)cccc1[N+](=O)[O-]	i	i	11*	-4	i
O=C(NCc1ccc2c(c1)OCO2)NC12CC3CC(CC(C3)C1)C2	i	i	i	4.9*	i
COc1ccc(/C=N/NS(=O)(=O)c2ccc(C)cc2)cc1OC(=O)c1ccc(C)cc1	i	i	i	-6	6*
COC(=O)c1cccc(NC(=O)CCCN2C(=O)NC3(CCCC3)C2=O)c1	i	nt	nt	nt	nt
Cc1cccc(-n2ncc3c(N4CC(C)CC(C)C4)ncnc32)c1 (stereo unspecified)	i	-7.1*	i	-9	i
Cc1cc2c(Nc3ccc(O)cc3)ncnc2s1	i	i	i	-4	i
COc1cc2cc(CN(Cc3cccs3)C(=S)Nc3cccc(C)c3)c(=O)[nH]c2cc1OC	nt	i	i	-11	7*
CNC(=O)c1ccc(OCc2ccccc2)c(OC)c1	i	nt	nt	nt	nt
O=C(Nc1ccc(Cl)c([N+](=O)[O-])c1)Nc1nc2ccccc2s1	nt	i	i	-9	9*
COc1ccc(N2CCN(C(=S)NC(=O)c3cccs3)CC2)c([N+](=O)[O-])c1	i	i	13*	-7	i
O=C(Nc1ccc([N+](=O)[O-])cc1)Nc1ccc(Cl)cc1F	i	i	i	-16	14*
CC(=O)Nc1cc(C(F)(F)F)ccc1Oc1cccc(Br)c1	i	i	i	-10	i
CN(CC(=O)NCC1CCCCC1)CC(=O)Nc1ccccc1Br	i	nt	nt	nt	nt
CC(C)CC(NC(=O)C1CCC(=O)N1)C(=O)NC(CC(C)C)C(=O)N1CCCC1C(N)=O (stereo unspecified)	i	i	i	-6	i
CCn1c2ccccc2c2cc(N=C3SC(CC(=O)Nc4ccccc4OC)C(=O)N3CCOC)ccc21 (stereo unspecified)	i	-7.1*	i	-4	i
Cc1ccccc1NC(=O)c1cccc(NC(=O)c2ccco2)c1	i	i	i	-9	i
O=C(NC(=S)Nc1ccc(Cl)cn1)c1cccs1	i	i	8*	0	i
Cc1ccccc1Nc1nc(-c2sc(NC(=O)c3ccc([N+](=O)[O-])cc3)nc2C)cs1	nt	i	i	-12	7*
COc1ccc(NC2(c3ccccc3)OC(=O)c3ccccc32)cc1 (stereo unspecified)	i	i	i	-8	i
COC(=O)[C@H](Cc1ccccc1)NC(=O)O[C@H]1C(=O)c2ccc(OC)cc2O[C@@H]1c1ccc2c(c1)OCO2	nt	i	i	-10	i
CCCN1CC=C2C(C#N)=C(N)C(C#N)(C#N)C(c3cccc(OC)c3OC)C2C1 (stereo unspecified)	i	i	i	-18	8*
CCCCNC(=O)C(C#N)c1nc2ccccc2nc1N1CCN(Cc2ccc3c(c2)OCO3)CC1 (stereo unspecified)	i	nt	nt	nt	nt
O=C(COc1cc(Cl)ccc1Cl)N1CCNC1=O	i	nt	nt	nt	nt
O=C(CCNC(=O)c1ccc(Cl)cc1)NNC(=O)c1ccc(F)cc1	i	nt	nt	nt	nt
O=C(NC(=S)Nc1ccc(CN2CCOCC2)cc1)c1ccc(-c2cccc(Cl)c2)o1	i	i	20*	-3	i
SMILES	KCNK3 block	KCNK9 inh	KCNQ1 pot	hERG rescue	KCNQ1 block
COc1ccc(C)cc1NC(=O)C(OC(=O)c1cnccn1)c1ccccc1 (stereo unspecified)	i	i	i	-16	i
Cc1ccccc1-c1nc(S(=O)(=O)c2ccc(Br)cc2)c(NCc2cccnc2)o1	-9.1*	i	i	-17	i
CCN(CC(=O)Nc1ccc(OC)cc1)CC(=O)Nc1cccc(C#N)c1	i	i	i	-9	i
Cn1cnnc1Sc1ccc(C(=O)NCCC(c2ccccc2)c2ccccc2)cc1[N+](=O)[O-]	i	i	i	-10	10*
Cc1ccc(S(=O)(=O)Oc2ccccc2/C=C2\SC(=O)NC2=O)cc1	i	i	i	-16	8*
CCCN(CC(=O)Nc1ccccc1OC)C(=O)c1ccc2ncsc2c1	i	nt	nt	nt	nt
O=C(c1ccc(Cl)c(S(=O)(=O)N2CCCC2)c1)N1CCN(Cc2ccccc2)CC1	i	nt	nt	nt	nt
COc1ccc(/C=N/n2c(C)cc(C)c(C(N)=O)c2=O)cc1	i	i	i	6.5*	i
